# Data reported in ChEMBL document CHEMBL5724801, “EUbOPEN Chemogenomics Library - Multiplex” (2024).
# Several values for one entry are separate records, joined by “and”; a condition that tells them apart may be missing. Equal entries are not always repeated.
# Tested on: U2OS
# Assay: Multiplex assay against U2OS
# Assay type: toxicity, cell-based
# Conditions: human
# Procedure, shortened: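 Values for tubulin, mitochondrial-mass and membrane-permeability phenotypes are per cents of cells with healthy nuclei. These cells were identified by CellPathfinder machine-learning gating of live cells that had been stained at seeding with Hoechst33342, BioTracker Green Microtubule Cytoskeleton Dye, MitoTracker Red and Annexin V Alexa Fluor 680 and imaged on a CQ1 microscope at 37°C and 5% CO2 after compound addition. The gating first set Hoechst high-intensity objects apart from normal cells, then split normal cells into healthy, pyknosed or fragmented nuclei, and pyknosed cells into mitotic or apoptotic.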
# [1] = 12 h, 1 µM, compound concentration 1 uM
# [2] = 12 h, 10 µM, compound concentration 10 uM
# [3] = 24 h, 1 µM, compound concentration 1 uM
# [4] = 24 h, 10 µM, compound concentration 10 uM
# [5] = 48 h, 1 µM, compound concentration 1 uM
# [6] = 48 h, 10 µM, compound concentration 10 uM
structure (smiles),measurement,setting,value
CC/C(=C(\c1ccc(O)cc1)c1ccc(OCCN(C)C)cc1)c1ccccc1 [AFIMOXIFENE],Population Fragmented Nuclei (%),[1],0.84% and 5.44%
same,Population Healthy Nuclei (%),[1],90.45% and 83.67%
same,Population Hoechst High Intensity Objects (%),[1],0%
same,Population Membrane Permeable-Phenotype (%),[1],4.07%
same,Population Mitochondria Different-Phenotype (%),[1],0.62% and 4.88%
same,Population Mitotic Cells (%),[1],51.61% and 87.5%
same,Population Normal (%),[1],100%
same,Population Pyknosed Nuclei (%),[1],8.71% and 10.88%
same,Population Tubulin-Different-Phenotype (%),[1],2.48% and 1.63%
same,Total Cell Count,[1],356 and 147
same,Population Apoptotic (%),[2],35.09% and 27.27%
same,Population Fragmented Nuclei (%),[2],2.04% and 0.59%
same,Population Healthy Nuclei (%),[2],78.57% and 73.37%
same,Population Hoechst High Intensity Objects (%),[2],0%
same,Population Membrane Permeable-Phenotype (%),[2],0.43% and 5.65%
same,Population Mitotic Cells (%),[2],64.91% and 72.73%
same,Population Normal (%),[2],100%
same,Population Pyknosed Nuclei (%),[2],19.39% and 26.04%
same,Population Tubulin-Different-Phenotype (%),[2],5.63% and 4.84%
same,Total Cell Count,[2],294 and 169
same,Population Apoptotic (%),[3],53.06% and 20%
same,Population Fragmented Nuclei (%),[3],1.85% and 5.11%
same,Population Healthy Nuclei (%),[3],88.09% and 83.52%
same,Population Hoechst High Intensity Objects (%),[3],0%
same,Population Membrane Permeable-Phenotype (%),[3],0.93% and 2.04%
same,Population Mitochondria Different-Phenotype (%),[3],0.7% and 6.12%
same,Population Mitotic Cells (%),[3],46.94% and 80%
same,Population Normal (%),[3],100%
same,Population Pyknosed Nuclei (%),[3],10.06% and 11.36%
same,Population Tubulin-Different-Phenotype (%),[3],2.04%
same,Total Cell Count,[3],487 and 176
same,Population Apoptotic (%),[4],33.75% and 23.46%
same,Population Fragmented Nuclei (%),[4],2.3%
same,Population Healthy Nuclei (%),[4],77.24% and 56.72%
same,Population Hoechst High Intensity Objects (%),[4],0%
same,Population Membrane Permeable-Phenotype (%),[4],0.99% and 3.51%
same,Population Mitotic Cells (%),[4],66.25% and 76.54%
same,Population Normal (%),[4],100%
same,Population Pyknosed Nuclei (%),[4],20.46% and 40.3%
same,Population Tubulin-Different-Phenotype (%),[4],7.95% and 3.51%
same,Total Cell Count,[4],391 and 201
same,Population Apoptotic (%),[5],41.05% and 54.05%
same,Population Fragmented Nuclei (%),[5],1.6% and 5.32%
same,Population Healthy Nuclei (%),[5],87.51% and 81.56%
same,Population Hoechst High Intensity Objects (%),[5],0%
same,Population Membrane Permeable-Phenotype (%),[5],1.18% and 2.61%
same,Population Mitochondria Different-Phenotype (%),[5],0.26% and 4.78%
same,Population Mitotic Cells (%),[5],58.95% and 45.95%
same,Population Normal (%),[5],100%
same,Population Pyknosed Nuclei (%),[5],10.88% and 13.12%
same,Population Tubulin-Different-Phenotype (%),[5],0.79% and 1.74%
same,Population Apoptotic (%),[6],43.75% and 40.78%
same,Population Fragmented Nuclei (%),[6],4.78% and 5.95%
same,Population Healthy Nuclei (%),[6],74.84% and 55.76%
same,Population Hoechst High Intensity Objects (%),[6],0%
same,Population Membrane Permeable-Phenotype (%),[6],2%
same,Population Mitotic Cells (%),[6],56.25% and 59.22%
same,Population Normal (%),[6],100%
same,Population Pyknosed Nuclei (%),[6],20.38% and 38.29%
same,Population Tubulin-Different-Phenotype (%),[6],7.66% and 8.67%
same,Total Cell Count,[6],628 and 269
O=c1cccc2n1C[C@@H]1CNC[C@H]2C1 [CYTISINICLINE],Population Apoptotic (%),[1],31.43% and 36.84%
same,Population Fragmented Nuclei (%),[1],0.94% and 1.67%
same,Population Healthy Nuclei (%),[1],90.87% and 87.78%
same,Population Hoechst High Intensity Objects (%),[1],0%
same,Population Membrane Permeable-Phenotype (%),[1],1.29% and 1.9%
same,Population Mitochondria Different-Phenotype (%),[1],0% and 5.06%
same,Population Mitotic Cells (%),[1],68.57% and 63.16%
same,Population Normal (%),[1],100%
same,Population Pyknosed Nuclei (%),[1],8.2% and 10.56%
same,Population Tubulin-Different-Phenotype (%),[1],1.29% and 0%
same,Total Cell Count,[1],427 and 180
same,Population Apoptotic (%),[2],50%
same,Population Fragmented Nuclei (%),[2],0.98% and 7.59%
same,Population Healthy Nuclei (%),[2],90.71% and 82.28%
same,Population Hoechst High Intensity Objects (%),[2],0%
same,Population Membrane Permeable-Phenotype (%),[2],1.35% and 0.77%
same,Population Mitochondria Different-Phenotype (%),[2],0% and 6.92%
same,Population Mitotic Cells (%),[2],50%
same,Population Normal (%),[2],100%
same,Population Pyknosed Nuclei (%),[2],8.31% and 10.13%
same,Population Tubulin-Different-Phenotype (%),[2],1.62% and 1.54%
same,Total Cell Count,[2],409 and 158
same,Population Apoptotic (%),[3],30.23% and 40%
same,Population Fragmented Nuclei (%),[3],2.82% and 2.92%
same,Population Healthy Nuclei (%),[3],89.59% and 86.67%
same,Population Hoechst High Intensity Objects (%),[3],0%
same,Population Membrane Permeable-Phenotype (%),[3],1.18% and 2.4%
same,Population Mitochondria Different-Phenotype (%),[3],0% and 2.4%
same,Population Mitotic Cells (%),[3],69.77% and 60%
same,Population Normal (%),[3],100%
same,Population Pyknosed Nuclei (%),[3],7.58% and 10.42%
same,Population Tubulin-Different-Phenotype (%),[3],0.59% and 0.96%
same,Total Cell Count,[3],567 and 240
same,Population Apoptotic (%),[4],32.61% and 45%
same,Population Fragmented Nuclei (%),[4],0.88% and 4.81%
same,Population Healthy Nuclei (%),[4],91.01% and 85.58%
same,Population Hoechst High Intensity Objects (%),[4],0.18% and 0%
same,Population Membrane Permeable-Phenotype (%),[4],0.97% and 1.69%
same,Population Mitochondria Different-Phenotype (%),[4],0% and 3.37%
same,Population Mitotic Cells (%),[4],67.39% and 55%
same,Population Normal (%),[4],99.82% and 100%
same,Population Pyknosed Nuclei (%),[4],8.11% and 9.62%
same,Population Tubulin-Different-Phenotype (%),[4],2.13% and 1.69%
same,Total Cell Count,[4],568 and 208
same,Population Apoptotic (%),[5],42.86% and 41.18%
same,Population Fragmented Nuclei (%),[5],3.85% and 0.73%
same,Population Healthy Nuclei (%),[5],89.27% and 86.8%
same,Population Hoechst High Intensity Objects (%),[5],0% and 0.49%
same,Population Membrane Permeable-Phenotype (%),[5],0.8% and 1.41%
same,Population Mitochondria Different-Phenotype (%),[5],0.1% and 3.1%
same,Population Mitotic Cells (%),[5],57.14% and 58.82%
same,Population Normal (%),[5],100% and 99.51%
same,Population Pyknosed Nuclei (%),[5],6.89% and 12.47%
same,Population Tubulin-Different-Phenotype (%),[5],0.6% and 0.56%
same,Total Cell Count,[5],1118 and 411
same,Population Apoptotic (%),[6],42.39% and 63.89%
same,Population Fragmented Nuclei (%),[6],3.71% and 1.13%
same,Population Healthy Nuclei (%),[6],87.55% and 88.7%
same,Population Hoechst High Intensity Objects (%),[6],0%
same,Population Membrane Permeable-Phenotype (%),[6],0.65% and 2.23%
same,Population Mitochondria Different-Phenotype (%),[6],0.11% and 0.96%
same,Population Mitotic Cells (%),[6],57.61% and 36.11%
same,Population Normal (%),[6],100%
same,Population Pyknosed Nuclei (%),[6],8.75% and 10.17%
same,Population Tubulin-Different-Phenotype (%),[6],1.19% and 0.64%
same,Total Cell Count,[6],1052 and 354
